For one data set, the system named is A549. Put plainly: Cytotoxicity against human A549 cells after 3 days by MTT assay. Type of data set: functional, cell-based. The settings on record: A549, 72 h. In short, it runs like this:
(§1)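 MTT viability assay on NB4 (acute promyelocytic leukemia), A549 (lung adenocarcinoma), SHSY5Y (neuroblastoma), PC3 (prostate) and MCF7 (breast adenocarcinoma) cells, reported as IC50. Paclitaxel was the positive control. Performed in triplicate.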
(Formazan colour is commonly taken as a measure of viable cells.)

Data set [1] in a line: Therapeutic index, ratio of CC50 for human C8166 cells to EC50 for HIV-1 3B. Type of data set: cell-based. The settings on record: read-out: Ratio CC50/EC50.
Data set [2] has as its system Human immunodeficiency virus 1. Put plainly: Antiviral activity against HIV-1 3B infected in human C8166 cells assessed as inhibition of virus-induced cytopathic effect after 3 days by Syncytia Assay. Type of data set: functional, organism-based. The settings on record: Human immunodeficiency virus 1, 3B, C8166, 72 h. In short, it runs like this: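 Inhibition of HIV-1-induced cytopathic effect in C8166 cells, expressed as EC50. Azidothymidine (AZT) served as the positive control. Performed in triplicate.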
(Cytopathic effects are the visible damage that an infection or toxin causes in cultured cells.)

Another data set relates to PC-3. Put plainly: Cytotoxicity against human PC3 cells after 3 days by MTT assay. Type of data set: functional, cell-based. Particulars: PC-3, 72 h. The gist of the method:
as §1

A short description of data set [3]: Cytotoxicity against human SH-SY5Y cells after 3 days by MTT assay. Type of data set: functional, cell-based. The settings on record: 72 h. The gist of the method: as §1
Another data set has as its system MCF7. Nature of the data set: Cytotoxicity against human MCF7 cells after 3 days by MTT assay. Particulars: MCF7, 72 h. It is filed as functional, cell-based. The gist of the method:
as §1

Data set [4] is described as follows: Cytotoxicity against human C8166 cells after 3 days by MTT assay. It is filed as cell-based. The gist of the method: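 Viability of uninfected C8166 cells was measured by MTT to give CC50, alongside the anti-HIV-1 assay. Performed in triplicate.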
The test system of another data set is NB-4. Nature of the data set: Cytotoxicity against human NB4 cells after 3 days by MTT assay. The settings on record: NB-4, 72 h. It is filed as functional, cell-based. In short, it runs like this: as §1

For orientation: IC50 means the concentration that gives 50% inhibition. A low value points to higher potency. By EC50 is commonly meant the concentration needed to bring the measured effect to its halfway point. Broadly, the CC50 is the concentration at which the toxic effect on the cells reaches its halfway point. Low readings indicate greater toxicity to the cells, high ones lower toxicity to the cells. Turning to `COc1c(O)cc2c(c1OC)-c1c(cc3c(c1OC)OCO3)[C@H](OC(=O)C(C)C)[C@H](C)[C@H](C)C2`, the IC50 (in the data set on A549; with PC-3; in data set [3]; in the data set on MCF7; in the data set on NB-4) was over 10 µM each time. Further, the selectivity ratio in data set [1] came to 18.1. In addition, in data set [2], the EC50 is 8.2 µM. Besides, the CC50 at 72 h in data set [4] stood at 149 µM.

As for `COc1c(OC)c(C(=O)O)c2c(c1OC)-c1c(cc3c(c1OC)OCO3)[C@H](O)[C@H](C)[C@H](C)C2`, the IC50 is 6.8 µM in the data set with A549; over 10 µM in the data set with PC-3; over 10 µM in data set [3]; 7.4 µM with MCF7; over 10 µM with NB-4. In addition, in data set [1], the selectivity ratio was 40.3. In addition, the EC50 in data set [2] was determined as 2.2 µM. Further, the CC50 at 72 h in data set [4] was 86.7 µM.

Consider `COc1c(O)c(C(=O)O)c2c(c1OC)-c1c(cc3c(c1OC)OCO3)[C@H](O)[C@H](C)[C@H](C)C2`, for which the IC50 is 5.9 µM with A549; 9.2 µM in the data set with PC-3; over 10 µM in data set [3]; over 10 µM in the data set with MCF7; over 10 µM in the data set with NB-4. Also, the selectivity ratio in data set [1] worked out at 55.3. Moreover, in data set [2], the EC50 was 1.4 µM. In data set [4], the CC50 at 72 h was 75.2 µM.

Take `COc1c2c(cc(CC(C)=O)c1-c1c(CC(C)=O)cc3c(c1OC)OCO3)OCO2`: the IC50 in the data set on A549 is over 6.5 µM; with PC-3 it was over 10 µM; in data set [3], 8.2 µM; in the data set on MCF7, over 10 µM; in the data set on NB-4, 7.3 µM. The selectivity ratio in data set [1] was determined as 14.1. In addition, in data set [2], the EC50 worked out at 3.9 µM. This compound also had a CC50 at 72 h in data set [4] of 54.5 µM.

As for `COc1cc(CC(C)=O)c(-c2c(CC(C)=O)cc(OC)c(OC)c2O)c(O)c1OC`, the IC50 in the data set on A549 stood at 8.6 µM; with PC-3, 5.1 µM; in data set [3], 3.3 µM; in the data set on MCF7 it was 7.8 µM; in the data set on NB-4, 2.9 µM. For the same compound, the selectivity ratio in data set [1] came to 9.2. In addition, the EC50 in data set [2] stood at 4.2 µM. Further, in data set [4], the midpoint of cytotoxicity, the CC50 at 72 h, lay at 38.8 µM.

Consider `COc1cc2c(c(OC)c1OC)-c1c(cc(OC)c(OC)c1OC)[C@H](OCC(C)C)[C@@H](C)[C@@H](C)C2`, for which the IC50 (in the data set on A549; in the data set with PC-3; in data set [3]; in the data set on MCF7; with NB-4) was over 10 µM each time. In addition, the selectivity ratio in data set [1] is over 33.7. Moreover, the EC50 in data set [2] is 5.9 µM. Also, in data set [4], the CC50 at 72 h was over 200 µM.

Regarding `COc1cc2c(c(OC)c1OC)-c1c(cc(O)c(OC)c1OC)[C@H](OCC(C)C)[C@@H](C)[C@@H](C)C2`, the IC50 (in the data set with A549; in the data set with PC-3; in data set [3]; with MCF7; in the data set with NB-4) was over 10 µM throughout. Further, in data set [1], the selectivity ratio is over 58. For the same compound, in data set [2], the EC50 worked out at 3.5 µM. In data set [4], this compound showed a CC50 at 72 h of over 200 µM.

As to `COc1cc2c(c(OC)c1OC)-c1c(cc(O)c(OC)c1OC)C[C@H](C)[C@@](C)(O)C2`, the selectivity ratio in data set [1] is 15.1. In addition, in data set [2], the EC50 is 8.2 µM. The compound further registered a CC50 at 72 h in data set [4] of 124 µM.

As to `C/C=C(/C)C(=O)O[C@H]1c2cc(OC)c(OC)c(OC)c2-c2c(cc(OC)c(OC)c2OC)C[C@H](C)[C@]1(C)O`, the IC50 was over 10 µM in the data set with A549; over 10 µM in the data set on PC-3; 7.8 µM in data set [3]; over 10 µM with MCF7; over 10 µM in the data set with NB-4. Besides, the selectivity ratio in data set [1] worked out at 7.4. Also, the EC50 in data set [2] came out at 11.5 µM. Besides, it took 84.7 µM to reach half-maximal cytotoxicity in data set [4] (CC50 at 72 h).

Regarding `COc1cc2c(c(O)c1OC)-c1c(cc(OC)c(OC)c1OC)[C@H](OC(=O)c1ccccc1)[C@@H](C)[C@@](C)(O)[C@H]2OC(C)=O`, the IC50 is over 10 µM with A549; over 10 µM in the data set on PC-3; over 10 µM in data set [3]; 9.7 µM in the data set on MCF7; 7.4 µM in the data set on NB-4. The selectivity ratio in data set [1] was 17.8. In data set [2], the EC50 came to 8.3 µM. In data set [4], the CC50 at 72 h came out at 147 µM.

`COc1cc2c(c(OC)c1OC)-c1c3cc4c(c1OC[C@@H](C)[C@@](C)(O)C(=O)O[C@@H]2[C@@](C)(O)[C@@H](C)C3)OCO4`: the selectivity ratio in data set [1] worked out at 18.9. Moreover, in data set [2], the EC50 was 9.8 µM. Also, the midpoint of cytotoxicity in data set [4], the CC50 at 72 h, lay at 186 µM.

`COc1cc2c(c(O)c1OC)-c1c(cc3c(c1OC)OCO3)C[C@H](C)[C@H](C)C2` (racemic): the IC50 (in the data set with A549; in the data set on PC-3; in data set [3]; in the data set with MCF7; in the data set on NB-4) was over 10 µM throughout.

`COc1cc2c(c(OC)c1OC)-c1c(cc3c(c1OC)OCO3)[C@H](OC(=O)C=C(C)C)[C@@](C)(O)[C@@H](C)C2` [GOMISIN F]: the IC50 (with A549; with PC-3; in data set [3]; in the data set on MCF7; in the data set on NB-4) was over 10 µM in each case. For the same compound, the selectivity ratio in data set [1] came to 7.5. Further, the EC50 in data set [2] amounted to 8.3 µM. In data set [4], this compound returned a CC50 at 72 h of 61.9 µM.

`C/C=C(/C)C(=O)O[C@H]1c2cc(OC)c(OC)c(OC)c2-c2c(cc3c(c2OC)OCO3)[C@H](OC(C)=O)[C@H](C)[C@@H]1C` [INTERIOTHERIN C]: the IC50 (in the data set on A549; with PC-3; in data set [3]; in the data set with MCF7; with NB-4) was over 10 µM each time.

On to `COc1cc2c(c(OC)c1OC)-c1c(cc3c(c1OC)OCO3)[C@H](O)[C@H](C)[C@H](C)C2` [ISOGOMISIN O], for which the IC50 (with A549; in the data set with PC-3; in data set [3]; with MCF7; in the data set on NB-4) was over 10 µM throughout.

On to `COc1c(O)cc2c(c1OC)-c1c(cc(O)c(OC)c1OC)[C@H](OCc1ccccc1)[C@@H](C)[C@@H](C)C2` [MARLIGNAN G], for which the IC50 with A549 was 8.6 µM; with PC-3, 9.5 µM; in data set [3], over 10 µM; in the data set on MCF7 it was over 10 µM; with NB-4, over 10 µM.

In the case of `CC(=O)O[C@H]1C(=O)[C@@]2(C)[C@H]([C@H](OC(=O)c3ccccc3)[C@]3(O)C[C@H](OC(=O)[C@H](O)[C@@H](NC(=O)c4ccccc4)c4ccccc4)C(C)=C1C3(C)C)[C@]1(OC(C)=O)CO[C@@H]1C[C@@H]2O` [PACLITAXEL], the IC50 in the data set with A549 came out at 0.02 µM; in data set [3], 0.2 µM; in the data set with NB-4, 0.03 µM.

Regarding `COc1cc2c(c(OC)c1OC)-c1c(cc3c(c1OC)OCO3)C[C@H](C)[C@H](C)[C@H]2OC(C)=O` [RUBSCHISANTHERIN], the IC50 (with A549; in the data set on PC-3; in data set [3]; in the data set on MCF7; in the data set on NB-4) was over 10 µM in each case. Besides, the selectivity ratio in data set [1] was 18.2. For the same compound, the EC50 in data set [2] was determined as 4.7 µM. Further, the CC50 at 72 h in data set [4] is 85.2 µM.

Regarding `COc1cc(CO)c(-c2c(C[C@H](C)C(C)=O)cc3c(c2OC)OCO3)c(OC)c1OC` [SCHISPHENONE], the IC50 in the data set on A549 was over 10 µM; in the data set on PC-3, 8.9 µM; in data set [3], over 10 µM; in the data set on MCF7, over 10 µM; with NB-4, over 10 µM. The selectivity ratio in data set [1] was determined as 12.3. In addition, the EC50 in data set [2] was found to be 12.7 µM. Besides, the CC50 at 72 h in data set [4] was determined as 156 µM.

For the compound `Cc1cn([C@H]2C[C@H](N=[N+]=[N-])[C@@H](CO)O2)c(=O)[nH]c1=O` [ZIDOVUDINE], the EC50 in data set [2] was 0.034 µM. The same compound registered a CC50 at 72 h in data set [4] of over 200 µM.
